Measured values: ChEMBL document CHEMBL1140161, “Structure-activity relationships in 1,4-benzodioxan-related compounds. 9. From 1,4-benzodioxane to 1,4-dioxane ring as a promising template of novel alpha1D-adrenoreceptor antagonists, 5-HT1A full agonists, and cytotoxic agents” (J Med Chem, 2008)

Key:
[1] = molecular target: T1, Alpha-1B adrenergic receptor (Rattus norvegicus) (UniProt P15823); assay: Antagonist activity at alpha1B adrenoceptor in Wistar rat spleen assessed as inhibition of (-)-phenylephrine-induced contraction after 30 mins; assay type: functional, tissue-based
T1 sequence (whole entry): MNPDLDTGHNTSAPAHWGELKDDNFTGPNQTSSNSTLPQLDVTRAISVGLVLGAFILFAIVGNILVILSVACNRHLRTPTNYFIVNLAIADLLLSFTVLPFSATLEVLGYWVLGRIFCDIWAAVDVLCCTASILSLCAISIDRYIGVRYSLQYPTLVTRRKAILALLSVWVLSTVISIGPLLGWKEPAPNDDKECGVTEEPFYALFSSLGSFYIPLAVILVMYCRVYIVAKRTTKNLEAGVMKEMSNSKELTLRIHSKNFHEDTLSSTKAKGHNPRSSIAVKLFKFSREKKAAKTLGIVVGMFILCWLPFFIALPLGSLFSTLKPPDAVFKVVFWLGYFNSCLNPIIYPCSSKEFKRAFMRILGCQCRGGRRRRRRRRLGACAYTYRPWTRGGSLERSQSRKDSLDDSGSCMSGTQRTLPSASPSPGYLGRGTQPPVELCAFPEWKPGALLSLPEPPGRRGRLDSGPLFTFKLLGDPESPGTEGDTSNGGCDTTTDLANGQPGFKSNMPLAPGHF

[2] = molecular target: T2, Alpha-1A adrenergic receptor (Rattus norvegicus) (UniProt P43140); assay: Antagonist activity at alpha1A adrenoceptor in Wistar rat prostatic vas deferens assessed as inhibition of (-)-noradrenaline-induced contraction after 30 mins; assay type: functional, tissue-based
T2 sequence (whole entry): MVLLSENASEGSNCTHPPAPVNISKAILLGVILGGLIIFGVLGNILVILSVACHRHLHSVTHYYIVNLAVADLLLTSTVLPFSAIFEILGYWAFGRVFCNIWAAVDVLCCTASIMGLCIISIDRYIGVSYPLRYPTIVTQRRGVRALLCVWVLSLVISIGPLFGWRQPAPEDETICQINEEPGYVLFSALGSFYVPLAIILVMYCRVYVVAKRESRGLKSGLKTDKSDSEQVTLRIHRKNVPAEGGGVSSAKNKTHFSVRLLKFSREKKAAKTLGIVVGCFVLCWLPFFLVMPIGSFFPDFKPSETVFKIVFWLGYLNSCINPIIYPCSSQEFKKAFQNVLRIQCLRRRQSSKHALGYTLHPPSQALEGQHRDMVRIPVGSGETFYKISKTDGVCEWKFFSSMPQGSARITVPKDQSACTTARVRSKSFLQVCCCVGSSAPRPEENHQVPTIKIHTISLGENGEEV

[3] = system: PC-3; assay: Cytotoxicity against human PC3 cells after 48 hrs by SRB assay; assay type: functional; conditions: PC-3, 48 h; for CC50: read-out: LC50 (the source's name)
Summary of the method: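 PC-3 human prostate cancer cells. Growth measured by sulforhodamine B staining following the NCI protocol. […] Values are means of quadruplicate determinations ± standard error (n = 5).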

[4] = molecular target: T3, Alpha-1D adrenergic receptor (Rattus norvegicus) (UniProt P23944); assay: Antagonist activity at Alpha-1D adrenoceptor in Wistar rat thoracic aorta assessed as inhibition of (-)-noradrenaline-induced contraction after 30 mins; assay type: functional, tissue-based
T3 sequence (whole entry): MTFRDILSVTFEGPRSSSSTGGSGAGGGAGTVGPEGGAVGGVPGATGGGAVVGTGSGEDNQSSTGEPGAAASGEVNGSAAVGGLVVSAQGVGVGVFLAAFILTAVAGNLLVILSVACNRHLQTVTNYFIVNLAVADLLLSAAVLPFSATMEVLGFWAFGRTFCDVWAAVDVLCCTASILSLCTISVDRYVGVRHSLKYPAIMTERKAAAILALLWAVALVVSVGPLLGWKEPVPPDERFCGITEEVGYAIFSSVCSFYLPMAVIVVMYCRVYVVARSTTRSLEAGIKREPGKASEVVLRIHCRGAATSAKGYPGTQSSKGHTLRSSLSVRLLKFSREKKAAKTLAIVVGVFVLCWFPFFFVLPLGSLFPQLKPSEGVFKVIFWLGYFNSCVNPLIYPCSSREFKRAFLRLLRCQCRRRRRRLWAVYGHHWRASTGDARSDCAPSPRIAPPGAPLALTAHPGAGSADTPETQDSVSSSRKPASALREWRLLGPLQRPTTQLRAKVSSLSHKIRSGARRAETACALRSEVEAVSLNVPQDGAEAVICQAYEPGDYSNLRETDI

[5] = molecular target: T4, 5-hydroxytryptamine receptor 1A (Homo sapiens) (UniProt P08908); assay: Agonist activity at human cloned 5HT1A receptor expressed in human HeLa cell membrane assessed as stimulation of [35S]GTPgammaS binding; assay type: functional, cell membranes
T4 sequence (whole entry): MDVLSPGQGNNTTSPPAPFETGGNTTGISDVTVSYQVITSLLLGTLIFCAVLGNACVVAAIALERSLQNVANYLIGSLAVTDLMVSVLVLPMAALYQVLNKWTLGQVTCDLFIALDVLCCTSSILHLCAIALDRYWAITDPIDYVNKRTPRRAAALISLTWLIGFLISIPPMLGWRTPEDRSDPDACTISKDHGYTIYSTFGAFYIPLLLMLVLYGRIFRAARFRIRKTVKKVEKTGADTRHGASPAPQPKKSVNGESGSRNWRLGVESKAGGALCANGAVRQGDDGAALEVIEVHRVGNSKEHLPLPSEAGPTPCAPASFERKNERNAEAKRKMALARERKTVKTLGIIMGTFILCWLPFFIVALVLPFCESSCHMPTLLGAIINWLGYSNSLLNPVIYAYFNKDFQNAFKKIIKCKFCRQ
Summary of the method: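 Membranes from HeLa cells expressing cloned human 5-HT1A receptor; agonist-stimulated [35S]GTPγS binding measured. pD2 is the negative log of the agonist concentration giving 50% of maximal [35S]GTPγS binding stimulation; values from two to three experiments.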

[6] = molecular target: T4, 5-hydroxytryptamine receptor 1A (Homo sapiens); assay: Agonist activity at human cloned 5HT1A receptor expressed in HeLa cell membrane assessed as stimulation of [35S]GTPgammaS binding relative to 5-hydroxytryptamine; assay type: functional, cell membranes
Summary of the method: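 Activation measured as [35S]GTPγS binding in membranes from HeLa cells expressing cloned human 5-HT1A receptor. pD2 is the negative log of agonist concentration giving 50% of maximal stimulation, from two to three experiments agreeing within 20%. Efficacy is given relative to 5-HT.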

[7] = molecular target: T5, Alpha-1B adrenergic receptor (Homo sapiens, UniProt P35368); assay: Displacement of [3H]prazosin from human cloned Alpha-1B adrenoceptor expressed in CHO cells; assay type: cell-based
T5 sequence (P35368 whole entry): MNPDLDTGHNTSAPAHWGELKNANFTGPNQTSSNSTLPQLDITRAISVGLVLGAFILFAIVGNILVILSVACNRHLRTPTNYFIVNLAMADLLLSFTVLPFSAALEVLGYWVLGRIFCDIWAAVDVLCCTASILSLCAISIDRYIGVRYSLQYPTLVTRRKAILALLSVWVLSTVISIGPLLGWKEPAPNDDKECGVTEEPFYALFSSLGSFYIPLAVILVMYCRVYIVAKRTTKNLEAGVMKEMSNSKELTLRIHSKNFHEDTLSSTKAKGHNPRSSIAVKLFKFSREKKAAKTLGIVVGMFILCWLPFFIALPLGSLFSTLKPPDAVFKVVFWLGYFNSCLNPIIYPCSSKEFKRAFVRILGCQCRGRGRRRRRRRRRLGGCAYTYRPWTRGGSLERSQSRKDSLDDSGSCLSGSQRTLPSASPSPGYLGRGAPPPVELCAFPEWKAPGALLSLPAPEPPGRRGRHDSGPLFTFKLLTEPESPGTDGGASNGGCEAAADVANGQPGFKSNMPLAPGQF
Summary of the method: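 [3H]prazosin binding to cloned human α1-adrenoceptor subtypes expressed in CHO cell membranes. Affinity reported as pKi for each subtype.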

COc1cccc(OC)c1OCCNCC1COc2ccccc2O1 (configuration not stated)
pKb [1]: 8.16 | pKb [2]: 9.51 | GI50 [3]: 64.6 µM | TGI [3]: 199 µM | CC50 [3]: > 200 µM | pKb [4]: 8.8

COc1ccccc1N1CCN(CCN2C(=O)CC3(CCCC3)CC2=O)CC1
pKb [1]: 7.48 | pD2 [5]: 9.27 | %max [6]: 26

NCCc1c[nH]c2ccc(C(N)=O)cc12
pD2 [5]: 8.45 | %max [6]: 96

NCCc1c[nH]c2ccc(O)cc12
pD2 [5]: 7.3

CCCN(CCC)C1CCc2cccc(O)c2C1 (configuration not stated) [8-OH-DPAT]
Ki [7]: > 1 µM | %max [6]: 100

COc1cc2nc(N3CCN(C(=O)C4COc5ccccc5O4)CC3)nc(N)c2cc1OC (configuration not stated) [DOXAZOSIN]
GI50 [3]: 26.9 µM | TGI [3]: 49 µM | CC50 [3]: 75.8 µM
